Published values of several laboratories.
Compare with care: the assays were run in different laboratories.
EHMT1: Histone-lysine N-methyltransferase EHMT1 (EHMT1, Homo sapiens, UniProt Q9H9B1)
SPHK1: Sphingosine kinase 1 (SPHK1, Homo sapiens, UniProt Q9NYA1)
EDNRA: Endothelin-1 receptor (EDNRA, Homo sapiens, UniProt P25101)
ADORA2A: Adenosine receptor A2a (ADORA2A, Homo sapiens, UniProt P29274)
PDE5A: cGMP-specific 3',5'-cyclic phosphodiesterase (PDE5A, Homo sapiens, UniProt O76074)
CNR1: Cannabinoid receptor 1 (CNR1, Homo sapiens, UniProt P21554)
PARP1: Poly [ADP-ribose] polymerase 1 (PARP1, Homo sapiens, UniProt P09874)
SIGMAR1: Sigma non-opioid intracellular receptor 1 (SIGMAR1, Homo sapiens, UniProt Q99720)

O=c1c(O)cccc2cc(O)c(O)c(O)c12
inhibition (EHMT1; cell-free assay; 10 µM): 3%

O=C(CSc1nc2nccnc2c(=O)n1CCc1ccccc1)Nc1ccccc1
inhibition (SPHK1; enzyme activity, inhibitor; 10 µM): < 20%

Cn1cncc1C1=CN(c2ncnc3[nH]cnc23)CCS1
inhibition (Interleukin-1 receptor-associated kinase-like 2 (IRAK2, Homo sapiens, UniProt O43187); enzyme activity, inhibitor, radiometric; 50 nM): 30.7%

CSCCC(NC=O)C(=O)NC(C)C(=O)O (centres unmarked)
inhibition (EHMT1; cell-free assay; 10 µM): 0%

O=C(c1ccc(Cl)cc1)N(Cc1ccccc1)C1CCCCC1
inhibition (EDNRA; cell-free assay; 10 µM): 1.4%

c1ccc(N2CCN(CCCc3ccc4oc(-c5ccco5)nc4c3)CC2)cc1
inhibition (ADORA2A; ligand displacement, radioligand; 10 µM, cell membranes): 28%

COC(=O)[C@@H]1Cc2c([nH]c3ccccc23)[C@@H](c2ccc(OC)c(OC)c2)N1
inhibition (PDE5A; enzyme activity, inhibitor, FP; 50 µM): 7%

CN1CC(Oc2cnc(C#N)cc2-c2ccn3nc(NC(=O)C4CC4)cc3c2)C1
inhibition (Testis-specific serine/threonine-protein kinase 4 (TSSK4, Homo sapiens, UniProt Q6SA08); enzyme activity, inhibitor; 1 µM): -7%

O=C(CN1CCN(c2ccccc2)CC1)Nc1ccc2oc(-c3ccco3)nc2c1
inhibition (ADORA2A; ligand displacement, radioligand; 10 µM, cell membranes): 12%

CCN1C(=O)[C@H]2Cc3c([nH]c4ccccc34)[C@@H](c3cccnc3)N2C1=O
inhibition (PDE5A; enzyme activity, inhibitor, FP; 50 µM): 102%

CCN1CCN(Cc2ccc(NC(=O)c3ccc(C)c(/C=C/c4cnc5[nH]ccc5c4OC)c3)cc2C(F)(F)F)CC1
inhibition (Serine/threonine-protein kinase A-Raf (ARAF, Homo sapiens, UniProt P10398); target engagement in cells, inhibitor, chemoproteomics; A-375; 5 µM): -23.9%

CCCCCC=CCOc1ccc(-c2noc([C@@H]3CCCN3C(=N)N)n2)cc1C(F)(F)F (mixture of isomers)
inhibition (SPHK1; enzyme activity, inhibitor, radiometric; 1 µM): 54%

O=C(Nc1ccc(S(=O)(=O)N2CCC(Cl)CC2)cc1)c1ccc([N+](=O)[O-])o1
inhibition (Kappa-type opioid receptor (OPRK1, Homo sapiens, UniProt P41145); cell-free assay; 10 µM): 7%

c1coc(-c2nc3cc(CN4CCNCC4)ccc3o2)c1
inhibition (ADORA2A; ligand displacement, radioligand; 10 µM, cell membranes): 15%

[H]/N=C(\N)N1CCC[C@H]1c1nc(-c2ccc(OCC=Cc3ccc(C(F)(F)F)cc3)c(C(F)(F)F)c2)no1
inhibition (SPHK1; enzyme activity, inhibitor, radiometric; 1 µM): 20%

O=c1c(O)cccc2c([C@H]3Oc4cc(O)cc(O)c4C[C@H]3O)cc(O)c(O)c12
inhibition (EHMT1; cell-free assay; 10 µM): 5%

COc1ccc(-n2nc(OCCCN3CCCCC3)ccc2=O)cc1
inhibition (CNR1; ligand displacement; 1 µM): 43.8%

COc1ccc([C@H]2c3[nH]c4ccccc4c3C[C@H]3C(=O)N(C(C)(C)C)C(=O)N23)cc1OC
inhibition (PDE5A; enzyme activity, inhibitor, FP; 50 µM): 58%

CN(C)C1CCN(CC#Cc2nn(C3CCCC3)c3nc(NCc4ccccc4)ncc23)C1 (centres unmarked)
inhibition (Serine/threonine-protein kinase TBK1 (TBK1, Homo sapiens, UniProt Q9UHD2); enzyme activity, inhibitor, FRET; 1 µM): 3%

CN1CCN(CCCOc2ccc(=O)n(-c3ccc(Cl)c(Cl)c3)n2)CC1
inhibition (CNR1; ligand displacement; 1 µM): 27.4%

Cc1cnc(C(=O)NCCNC(=O)Cn2[nH]c(=O)c3ccccc3c2=O)cn1
inhibition (PARP1; enzyme activity, inhibitor; 0.5 µM): ~50%

CC(C)(C)N1C(=O)[C@@H]2Cc3c([nH]c4ccccc34)[C@@H](c3cccnc3)N2C1=O
inhibition (PDE5A; enzyme activity, inhibitor, FP; 50 µM): 90%

Oc1ccc(CCNc2ccc3oc(-c4ccco4)nc3c2)cc1
inhibition (ADORA2A; ligand displacement, radioligand; 10 µM, cell membranes): 15%

Ic1cccc2cnccc12
inhibition (SIGMAR1; ligand displacement, radioligand; 10 µM): 21%

O=C(CSc1nc2nccnc2c(=O)n1CCc1ccccc1)Nc1nccs1
inhibition (SPHK1; enzyme activity, inhibitor; 10 µM): 8%

O=C(CN1CCNCC1)Nc1ccc2oc(-c3ccco3)nc2c1
inhibition (ADORA2A; ligand displacement, radioligand; 10 µM, cell membranes): 8%

CCCc1ccc(CCc2ccc(-c3noc([C@@H]4CCCN4C(=N)N)n3)cc2C(F)(F)F)cc1
inhibition (SPHK1; enzyme activity, inhibitor, radiometric; 1 µM): 6%

COc1cc(NC(C)CCCN)c2ncccc2c1 (centres unmarked)
inhibition (EHMT1; cell-free assay; 10 µM): 7%

O=C1NCCCc2c(O)cccc21
inhibition (PARP1; enzyme activity, inhibitor; 10 µM): 43%

[H]/N=C(/N)N1CCC[C@H]1c1nc(-c2ccc(OCCC=CCCC)c(C(F)(F)F)c2)no1
inhibition (SPHK1; enzyme activity, inhibitor, radiometric; 1 µM): 11%

Nc1ccc(-c2ccncc2)cc1NC(=O)N1CCCC1
inhibition (CNR1; ligand displacement, radioligand; 10 µM): 15%

O=C(c1ccc(F)cc1)N(Cc1ccccc1)C1CCCCC1
inhibition (SIGMAR1; cell-free assay; 10 µM): 9%

CC(C)(C)N1C(=O)[C@@H]2Cc3c([nH]c4ccccc34)[C@@H](c3ccc(Br)s3)N2C1=O
inhibition (PDE5A; enzyme activity, inhibitor, FP; 10 µM): 90%

N#Cc1cc(Cn2c(N3CCCC3)nc3ccccc32)ccc1F
inhibition (Histamine H4 receptor (HRH4, Homo sapiens, UniProt Q9H3N8); ligand displacement; 10 µM): -16%

COC(=O)[C@H]1Cc2c([nH]c3ccccc23)[C@H](c2cccnc2)N1
inhibition (PDE5A; enzyme activity, inhibitor, FP; 50 µM): 30%

N=C(N)N1CCC[C@H]1c1nc(-c2ccc(CCC3CC3)c(C(F)(F)F)c2)no1
inhibition (SPHK1; enzyme activity, inhibitor, radiometric; 1 µM): 14%

O=c1[nH]c(-c2c[nH]c3ncccc23)nc2ccccc12
inhibition (PARP1; enzyme activity, inhibitor, ELISA; 10 µM): 28%

COC(=O)[C@@H]1Cc2c([nH]c3ccccc23)[C@@H](c2ccc(OC)c(OC)c2)N1C(=O)CCl
inhibition (PDE5A; enzyme activity, inhibitor, FP; 50 µM): 22%

COc1cc(NC(C)=O)c(Cl)cc1C(=O)Nc1nccs1
inhibition (EDNRA; cell-free assay; 10 µM): -1.4%

CC(C)(C)c1ccc(CCc2ccc(-c3noc([C@@H]4CCCN4C(=N)N)n3)cc2C(F)(F)F)cc1
inhibition (SPHK1; enzyme activity, inhibitor, radiometric; 1 µM): 17%

CCN1C(=O)[C@H]2Cc3c([nH]c4ccccc34)[C@@H](c3ccc(OC)c(OC)c3)N2C1=O
inhibition (PDE5A; enzyme activity, inhibitor, FP; 50 µM): 78%

O=C1c2c(O)cccc2Cc2cccc(O)c21
inhibition (EHMT1; cell-free assay; 10 µM): 10%

CCCC=CCOc1ccc(-c2noc([C@@H]3CCCN3C(=N)N)n2)cc1C(F)(F)F
inhibition (SPHK1; enzyme activity, inhibitor, radiometric; 1 µM): 12%

CC(C)CCn1c(SCC(=O)Nc2ccccc2C(F)(F)F)nc2nccnc2c1=O
inhibition (Phosphatidylinositol 4-phosphate 3-kinase C2 domain-containing subunit beta (PIK3C2B, Homo sapiens, UniProt O00750); enzyme activity, inhibitor; 10 µM): 23%

O=C(O)CCCCCCCCCCCC[C@@H]1C=CCC1
inhibition (EHMT1; cell-free assay; 10 µM): -11%

O=C(c1ccc(-c2nc3ccccc3c(=O)[nH]2)c(F)c1)N1CCn2c(nnc2C(F)(F)F)C1
inhibition (PARP1; enzyme activity, inhibitor, ELISA; 1 µM): 13%

Oc1cccc(Nc2nc(-c3ccc(F)cc3F)cs2)c1
inhibition (ADORA2A; cell-free assay; 10 µM): 76%
